Data as given in ChEMBL document CHEMBL1134679, “Exploiting subsite S1 of trypsin-like serine proteases for selectivity: potent and selective inhibitors of urokinase-type plasminogen activator” (J Med Chem, 2001).

Experiments:
Plasma kallikrein = Plasma kallikrein (Homo sapiens, UniProt P03952); assay: The compound was tested for inhibition of human p-kallikrein
Coagulation factor VII = biological target: T1, Coagulation factor VII (Homo sapiens, UniProt P08709); assay: The compound was tested for inhibition of human coagulation factor VII
T1 sequence (P08709 whole entry): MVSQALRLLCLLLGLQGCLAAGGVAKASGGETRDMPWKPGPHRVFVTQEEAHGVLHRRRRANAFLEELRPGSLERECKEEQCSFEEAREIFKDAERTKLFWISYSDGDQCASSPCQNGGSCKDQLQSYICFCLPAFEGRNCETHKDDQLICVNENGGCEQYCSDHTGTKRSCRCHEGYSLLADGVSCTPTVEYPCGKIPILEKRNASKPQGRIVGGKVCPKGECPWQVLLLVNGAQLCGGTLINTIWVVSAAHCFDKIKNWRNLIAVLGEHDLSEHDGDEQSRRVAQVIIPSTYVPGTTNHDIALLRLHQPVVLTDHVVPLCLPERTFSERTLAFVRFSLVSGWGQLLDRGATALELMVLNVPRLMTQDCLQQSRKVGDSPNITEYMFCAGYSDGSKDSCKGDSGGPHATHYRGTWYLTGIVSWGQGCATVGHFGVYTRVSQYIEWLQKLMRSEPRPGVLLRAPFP

Rattus norvegicus [1] = assay: Area undercurve in Sprague-Dawley Rat (Wt 286) was determined after iv administration at a dose of 1 mg/kg; assay type: ADME, organism-based; design: dose 1 mg/kg, route intravenous; conditions: in vivo
Method in brief: (§1)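 Male Sprague-Dawley rats, three per group, received a single IV tail-vein bolus in 40% PEG400/H2O (1 or 2 mg/mL). Jugular blood was drawn into heparin at several times up to 24 h. Plasma was held at −80 °C, then assayed by LC-MS/MS against standard curves of 1–10000 ng/mL (LOQ 6 ng/mL). Parameters are mean ± SD; AUC runs 0 to infinity; volume of distribution is central compartment.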

Trypsin = Trypsin (Homo sapiens, UniProt P07477+P07478+P35030); assay: The compound was tested for inhibition of human trypsin; assay type: protein assay
[2] = Volume of distribution in Sprague-Dawley Rat (Wt 286) was determined after iv administration at a dose of 1 mg/kg; assay type: ADME, organism-based; design: dose 1 mg/kg, route intravenous; conditions: in vivo, read-out: Vc; method in brief: as §1
[3] = mean residence time in Sprague-Dawley Rat (Wt 286) was determined after iv administration at a dose of 1 mg/kg; assay type: ADME, organism-based; design: dose 1 mg/kg, route intravenous; conditions: in vivo; method in brief: as §1
[4] = terminal half-life in Sprague-Dawley Rat (Wt 286) was determined after iv administration at a dose of 1 mg/kg; assay type: ADME, organism-based; design: dose 1 mg/kg, route intravenous; conditions: in vivo; method in brief: as §1
[5] = Plasma clearance of compound in Sprague-Dawley Rat (Wt 286) was determined after iv administration at a dose of 1 mg/kg; assay type: ADME, organism-based; design: dose 1 mg/kg, route intravenous; conditions: read-out: Clp; method in brief: as §1
[6] = Volume of distribution at steady state in Sprague-Dawley Rat (Wt 286) was determined after iv administration at a dose of 1 mg/kg; assay type: ADME, organism-based; design: dose 1 mg/kg, route intravenous; conditions: in vivo, read-out: Vss; method in brief: as §1
Prothrombin = Prothrombin (Homo sapiens, UniProt P00734); assay: The compound was tested for inhibition of human thrombin
Coagulation factor X = Coagulation factor X (Homo sapiens, UniProt P00742); assay: Binding affinity against human coagulation factor X
[7] = biological target: Urokinase-type plasminogen activator (Homo sapiens, UniProt P00749); assay: The compound was tested for inhibition of human urokinase type plasminogen activator (microPa)
[8] = biological target: Tissue-type plasminogen activator (Homo sapiens, UniProt P00750); assay: The compound was tested for inhibition of human tissue plasminogen activator
[9] = terminal half-life in Sprague-Dawley Rat (Wt 294) was determined after iv administration at a dose of 2 mg/kg; assay type: ADME, organism-based; design: dose 2 mg/kg, route intravenous; conditions: in vivo; method in brief: as §1
[10] = Plasma clearance of compound in Sprague-Dawley Rat (Wt 294) was determined after iv administration at a dose of 2 mg/kg; assay type: ADME, organism-based; design: dose 2 mg/kg, route intravenous; conditions: read-out: Clp; method in brief: as §1
[11] = Volume of distribution in Sprague-Dawley Rat (Wt 294) was determined after iv administration at a dose of 2 mg/kg; assay type: ADME, organism-based; design: dose 2 mg/kg, route intravenous; conditions: in vivo, read-out: Vc; method in brief: as §1
Rattus norvegicus [12] = assay: Integrated area under the plasma concentration in Sprague-Dawley Rat (Wt 294) was determined after iv administration at a dose of 2 mg/kg; assay type: ADME, organism-based; design: dose 2 mg/kg, route intravenous; conditions: in vivo; method in brief: as §1
[13] = Mean residence time of compound in Sprague-Dawley Rat (Wt 294) was determined after iv administration at a dose of 2 mg/kg; assay type: ADME, organism-based; design: dose 2 mg/kg, route intravenous; conditions: in vivo; method in brief: as §1
[14] = Volume of distribution at steady state in Sprague-Dawley Rat (Wt 294) was determined after iv administration at a dose of 2 mg/kg; assay type: ADME, organism-based; design: dose 2 mg/kg, route intravenous; conditions: in vivo, read-out: Vss; method in brief: as §1

Sequence of Coagulation factor X (P00742 41-179 limits assumed): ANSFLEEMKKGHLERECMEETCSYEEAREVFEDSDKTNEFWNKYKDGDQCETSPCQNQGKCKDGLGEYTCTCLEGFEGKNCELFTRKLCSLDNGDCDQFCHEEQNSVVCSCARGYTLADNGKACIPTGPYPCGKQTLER
Sequence of Coagulation factor X (P00742 235-488 limits assumed): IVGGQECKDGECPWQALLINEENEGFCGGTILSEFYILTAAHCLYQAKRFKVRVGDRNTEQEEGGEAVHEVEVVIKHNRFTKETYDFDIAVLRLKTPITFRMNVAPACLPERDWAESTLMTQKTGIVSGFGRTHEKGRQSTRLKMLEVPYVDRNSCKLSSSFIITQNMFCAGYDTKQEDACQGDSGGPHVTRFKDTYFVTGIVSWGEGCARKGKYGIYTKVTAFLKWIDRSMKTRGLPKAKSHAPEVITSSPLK
Sequence of Plasma kallikrein (P03952 20-390 limits assumed): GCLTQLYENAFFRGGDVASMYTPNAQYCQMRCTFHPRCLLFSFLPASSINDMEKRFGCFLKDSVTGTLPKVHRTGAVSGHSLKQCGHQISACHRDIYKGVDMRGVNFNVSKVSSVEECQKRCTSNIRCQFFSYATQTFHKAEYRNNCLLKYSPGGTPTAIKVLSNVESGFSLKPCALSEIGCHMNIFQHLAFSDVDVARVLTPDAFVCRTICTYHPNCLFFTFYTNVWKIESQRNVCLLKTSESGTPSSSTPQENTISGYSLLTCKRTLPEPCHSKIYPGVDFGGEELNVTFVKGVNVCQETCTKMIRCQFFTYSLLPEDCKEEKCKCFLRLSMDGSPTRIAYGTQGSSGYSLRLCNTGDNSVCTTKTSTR
Sequence of Plasma kallikrein (P03952 391-638 limits assumed): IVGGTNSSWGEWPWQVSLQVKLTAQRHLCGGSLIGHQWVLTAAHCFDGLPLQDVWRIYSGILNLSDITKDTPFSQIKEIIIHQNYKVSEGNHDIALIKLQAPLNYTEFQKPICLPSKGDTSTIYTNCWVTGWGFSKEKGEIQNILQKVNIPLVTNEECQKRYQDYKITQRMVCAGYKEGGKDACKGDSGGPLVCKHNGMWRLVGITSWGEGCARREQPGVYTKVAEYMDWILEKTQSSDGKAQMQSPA
Sequence of Tissue-type plasminogen activator (P00750 whole entry): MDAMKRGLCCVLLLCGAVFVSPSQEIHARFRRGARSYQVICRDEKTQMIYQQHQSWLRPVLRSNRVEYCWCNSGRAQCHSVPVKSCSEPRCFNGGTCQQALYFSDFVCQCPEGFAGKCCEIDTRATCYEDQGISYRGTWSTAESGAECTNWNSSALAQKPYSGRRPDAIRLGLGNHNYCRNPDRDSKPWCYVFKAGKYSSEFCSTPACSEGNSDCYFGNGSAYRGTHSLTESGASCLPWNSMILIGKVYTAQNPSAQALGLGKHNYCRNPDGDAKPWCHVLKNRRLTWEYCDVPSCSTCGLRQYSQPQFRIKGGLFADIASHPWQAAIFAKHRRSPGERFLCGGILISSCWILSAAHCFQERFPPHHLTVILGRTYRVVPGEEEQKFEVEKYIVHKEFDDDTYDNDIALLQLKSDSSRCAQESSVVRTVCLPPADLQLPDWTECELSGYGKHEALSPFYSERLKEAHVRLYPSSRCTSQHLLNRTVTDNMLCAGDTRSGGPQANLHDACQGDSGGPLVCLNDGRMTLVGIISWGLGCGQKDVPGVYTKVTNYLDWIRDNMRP

Structure (SMILES)	Ki (Plasma kallikrein) [µM]	Ki (Coagulation factor VII) [µM]	Ki (Trypsin) [µM]	Ki (Prothrombin) [µM]	Ki (Coagulation factor X) [µM]	Ki [7] [µM]	also measured
N=C(N)c1ccc2[nH]c(-c3cccc(-c4ccccc4)c3O)cc2c1	0.0019	0.16	0.13	–	–	–	AUC (Rattus norvegicus [1]): 0.4 µM·h; Vd [2]: 1.56 L/kg; MRT [3]: 1.77 h; half-life [4]: 1.7 h; clearance [5]: 121 mL/min/kg; Vd [6]: 11.9 L/kg
N=C(N)c1ccc2[nH]c(-c3cccc(-c4ccccc4)c3O)cc2c1Cl	1.3	5.5	4.7	65	5.2	0.49	Ki [8]: 3.3 µM
N=C(N)c1cc2cc(-c3cccc(-c4ccccc4)c3O)[nH]c2cc1Cl	–	–	–	–	–	–	half-life [9]: 3.15 h; clearance [10]: 59 mL/min/kg; Vd [11]: 0.346 L/kg; AUC (Rattus norvegicus [12]): 1.42 µM·h; MRT [13]: 2.17 h; Vd [14]: 7.7 L/kg
N=C(N)c1cc2cc(-c3cccc(-c4ccccc4)c3O)[nH]c2cc1O	1.3	> 75	50	> 75	> 75	–	–
Cc1cc2[nH]c(-c3cccc(-c4ccccc4)c3O)cc2cc1C(=N)N	4.8	7	1.6	> 75	> 75	0.1	Ki [8]: 39 µM
COc1cc2[nH]c(-c3cccc(-c4ccccc4)c3O)cc2cc1C(=N)N	0.6	16	14	> 75	26	0.36	–
N=C(N)c1cc2cc(-c3cccc(-c4ccccc4)c3O)[nH]c2cc1F	0.11	0.75	1.1	7.5	–	–	–
